Reference: ChEMBL document CHEMBL1799931, “Synthesis, evaluation and metabolic studies of radiotracers containing a 4-(4-[18F]-fluorobenzyl)piperidin-1-yl moiety for the PET imaging of NR2B NMDA receptors” (Eur J Med Chem, 2011)
Each block holds one molecule with its values, some of them ahead of it.

Columns and labels:
Muscle tissue [1] = test: Biodistribution in Sprague-Dawley rat muscle at 3.2 to 18.6 MBq, iv after 120 mins by micro PET analysis; type: ADME, organism-based; conditions: in vivo, 2 h
In short: (§1)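 Male Sprague-Dawley rats (235-310 g) under isoflurane got 18F radiotracer (3.2-18.6 MBq) by tail-vein catheter, n = 3. Dynamic microPET scan for 120 min, then ex vivo tissue counting at 120 min post-injection. Values are %ID/g ± SEM.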

[2] = Biodistribution in Sprague-Dawley rat fat at 3.2 to 18.6 MBq, iv after 120 mins by micro PET analysis; type: ADME, organism-based, Adipose tissue; conditions: in vivo, 2 h; in short: as §1
Brain [3] = test: Biodistribution in Sprague-Dawley rat brain at 3.2 to 18.6 MBq, iv after 120 mins by micro PET analysis; type: ADME, organism-based; conditions: in vivo, 2 h; in short: as §1
Bone [4] = test: Biodistribution in Sprague-Dawley rat bone at 3.2 to 18.6 MBq, iv after 120 mins by micro PET analysis; type: ADME, organism-based, Bone element; conditions: in vivo, 2 h; in short: as §1
Rattus norvegicus [5] = test: Biodistribution in Sprague-Dawley rat cartilage at 3.2 to 18.6 MBq, iv after 120 mins by micro PET analysis; type: ADME, organism-based, Cartilage tissue; conditions: in vivo, 2 h; in short: as §1
Thymus [6] = test: Biodistribution in Sprague-Dawley rat thymus at 3.2 to 18.6 MBq, iv after 120 mins by micro PET analysis; type: ADME, organism-based; conditions: in vivo, 2 h; in short: as §1
[7] = Metabolic stability in Sprague-Dawley rat plasma assessed as half life by radio thin layer chromatography analysis; type: ADME, cell-free
In short: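 Anesthetized male Sprague-Dawley rats (235-330 g) given radiotracer (3.2-15.1 MBq). Femoral arterial blood was sampled over 90 min and plasma gamma-counted. Plasma was diluted with acetonitrile, centrifuged and run on silica radio-TLC with cold reference, giving parent and radiometabolite fractions.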

Lung [8] = test: Biodistribution in Sprague-Dawley rat lung at 3.2 to 18.6 MBq, iv after 120 mins by micro PET analysis; type: ADME, organism-based; conditions: in vivo, 2 h; in short: as §1
Heart [9] = test: Biodistribution in Sprague-Dawley rat heart at 3.2 to 18.6 MBq, iv after 120 mins by micro PET analysis; type: ADME, organism-based; conditions: in vivo, 2 h; in short: as §1
Pancreas [10] = test: Biodistribution in Sprague-Dawley rat pancreas at 3.2 to 18.6 MBq, iv after 120 mins by micro PET analysis; type: ADME, organism-based; conditions: in vivo, 2 h; in short: as §1
Liver [11] = test: Biodistribution in Sprague-Dawley rat liver at 3.2 to 18.6 MBq, iv after 120 mins by micro PET analysis; type: ADME, organism-based; conditions: in vivo, 2 h; in short: as §1
Spleen [12] = test: Biodistribution in Sprague-Dawley rat spleen at 3.2 to 18.6 MBq, iv after 120 mins by micro PET analysis; type: ADME, organism-based; conditions: in vivo, 2 h; in short: as §1
Kidney [13] = test: Biodistribution in Sprague-Dawley rat kidney at 3.2 to 18.6 MBq, iv after 120 mins by micro PET analysis; type: ADME, organism-based; conditions: in vivo, 2 h; in short: as §1
[14] = Biodistribution in Sprague-Dawley rat urine at 3.2 to 18.6 MBq, iv after 120 mins by micro PET analysis; type: ADME, organism-based; conditions: in vivo, 2 h; in short: as §1
Rattus norvegicus [15] = test: Biodistribution in Sprague-Dawley rat bladder at 3.2 to 18.6 MBq, iv after 120 mins by micro PET analysis; type: ADME, organism-based, Urinary bladder; conditions: in vivo, 2 h; in short: as §1
Intestine [16] = test: Biodistribution in Sprague-Dawley rat intestine at 3.2 to 18.6 MBq, iv after 120 mins by micro PET analysis; type: ADME, organism-based; conditions: in vivo, 2 h; in short: as §1
Hippocampus = test: Biodistribution in Sprague-Dawley rat hippocampus at 3.2 to 18.6 MBq, iv after 120 mins by micro PET analysis; conditions: in vivo, 2 h
Cerebellum = test: Biodistribution in Sprague-Dawley rat cerebellum at 3.2 to 18.6 MBq, iv after 120 mins by micro PET analysis; conditions: in vivo, 2 h
Mus musculus = test: Analgesic activity in po dosed mouse assessed as licking behavior measured after 20 to 25 mins by formalin test; type: functional, organism-based; conditions: Mus musculus, po; read-out: ED50
[17] = target: Glutamate NMDA receptor; GRIN1/GRIN2A (Homo sapiens) (UniProt Q05586+Q12879); test: Antagonist activity against NR1a/NR2A receptor transfected in human HEK293 cells assessed as inhibition of NMDA-induced Ca2+ influx at 10 uM; type: functional, cell-based
In short: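 HEK293 cells co-transfected 1:1 with NR1-1a plus NR2A-GFP or NR2B-GFP, D-APV (100 µM) after transfection, used at 24 h. Cells loaded with Fura-2/AM 45 min at 37 °C, then held in HBBSS with glycine, pH 7.45, at room temperature under perfusion. NMDA 100 µM for 30 s; ligands applied 60 s before and during.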

Rattus norvegicus [18] = test: Analgesic activity against carrageenan-induced mechanical hyperalgesia in iv dosed rat; type: functional
[19] = Half life in rat plasma; type: ADME, cell-free
[20] = target: Glutamate NMDA receptor; GRIN1/GRIN2B (Homo sapiens, UniProt Q05586+Q13224); test: Antagonist activity against NR1a/NR2B receptor transfected in human HEK293 cells assessed as inhibition of NMDA-induced Ca2+ influx; type: functional, cell-based
Sequence of Glutamate NMDA receptor; GRIN1/GRIN2B (Q13224 whole entry, other chains not shown): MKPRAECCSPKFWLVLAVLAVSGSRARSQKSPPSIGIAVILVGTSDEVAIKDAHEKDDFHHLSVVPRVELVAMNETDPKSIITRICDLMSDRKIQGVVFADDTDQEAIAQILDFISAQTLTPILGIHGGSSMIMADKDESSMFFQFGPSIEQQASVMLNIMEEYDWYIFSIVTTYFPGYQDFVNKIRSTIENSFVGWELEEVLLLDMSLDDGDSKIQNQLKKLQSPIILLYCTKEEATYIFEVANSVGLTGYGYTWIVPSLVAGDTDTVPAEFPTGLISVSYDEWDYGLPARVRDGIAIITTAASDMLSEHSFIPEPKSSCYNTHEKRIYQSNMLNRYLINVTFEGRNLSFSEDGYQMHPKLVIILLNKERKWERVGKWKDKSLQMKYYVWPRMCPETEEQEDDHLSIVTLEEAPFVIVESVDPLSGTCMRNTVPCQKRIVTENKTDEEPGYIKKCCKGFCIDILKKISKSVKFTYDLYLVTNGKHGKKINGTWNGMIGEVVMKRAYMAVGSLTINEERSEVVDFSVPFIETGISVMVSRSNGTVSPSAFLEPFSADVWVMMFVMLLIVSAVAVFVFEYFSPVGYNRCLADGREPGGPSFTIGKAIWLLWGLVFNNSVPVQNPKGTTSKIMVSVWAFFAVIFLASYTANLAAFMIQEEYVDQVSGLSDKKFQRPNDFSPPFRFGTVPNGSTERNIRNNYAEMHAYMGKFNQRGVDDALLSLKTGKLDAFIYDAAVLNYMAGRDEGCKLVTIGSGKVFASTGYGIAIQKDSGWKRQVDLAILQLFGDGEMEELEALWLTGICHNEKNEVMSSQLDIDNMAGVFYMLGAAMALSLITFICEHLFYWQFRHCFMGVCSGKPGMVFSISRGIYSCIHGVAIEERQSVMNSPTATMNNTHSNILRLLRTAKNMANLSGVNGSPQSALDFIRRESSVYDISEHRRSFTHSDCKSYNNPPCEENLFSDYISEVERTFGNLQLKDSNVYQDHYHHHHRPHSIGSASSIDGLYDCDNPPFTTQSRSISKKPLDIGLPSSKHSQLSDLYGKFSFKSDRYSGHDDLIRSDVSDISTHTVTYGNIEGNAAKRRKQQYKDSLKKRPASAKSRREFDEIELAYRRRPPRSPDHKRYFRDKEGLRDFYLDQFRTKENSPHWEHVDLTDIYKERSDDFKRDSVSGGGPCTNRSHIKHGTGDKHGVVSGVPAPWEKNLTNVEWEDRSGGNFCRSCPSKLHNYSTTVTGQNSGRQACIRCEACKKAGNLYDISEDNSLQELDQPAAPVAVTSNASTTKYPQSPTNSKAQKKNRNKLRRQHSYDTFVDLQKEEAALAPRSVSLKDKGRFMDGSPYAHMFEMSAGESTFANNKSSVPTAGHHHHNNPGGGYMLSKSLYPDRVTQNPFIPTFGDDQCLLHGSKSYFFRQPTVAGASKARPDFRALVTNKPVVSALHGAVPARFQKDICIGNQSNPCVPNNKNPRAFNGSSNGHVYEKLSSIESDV

Thymus [21] = test: Biodistribution in Sprague-Dawley rat thymus at 3.2 to 18.6 MBq, iv after 90 mins by micro PET analysis; type: ADME, organism-based; conditions: in vivo, 1.5 h
In short: (§2)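 Male Sprague-Dawley rats (235-310 g) under isoflurane got 18F radiotracer (3.2-18.6 MBq) by tail-vein catheter, n = 2. Dynamic microPET scan for 90 min, then ex vivo tissue counting at 90 min post-injection. Values are %ID/g ± SEM.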

Lung [22] = test: Biodistribution in Sprague-Dawley rat lung at 3.2 to 18.6 MBq, iv after 90 mins by micro PET analysis; type: ADME, organism-based; conditions: in vivo, 1.5 h; in short: as §2
Heart [23] = test: Biodistribution in Sprague-Dawley rat heart at 3.2 to 18.6 MBq, iv after 90 mins by micro PET analysis; type: ADME, organism-based; conditions: in vivo, 1.5 h; in short: as §2
Pancreas [24] = test: Biodistribution in Sprague-Dawley rat pancreas at 3.2 to 18.6 MBq, iv after 90 mins by micro PET analysis; type: ADME, organism-based; conditions: in vivo, 1.5 h; in short: as §2
Liver [25] = test: Biodistribution in Sprague-Dawley rat liver at 3.2 to 18.6 MBq, iv after 90 mins by micro PET analysis; type: ADME, organism-based; conditions: in vivo, 1.5 h; in short: as §2
Spleen [26] = test: Biodistribution in Sprague-Dawley rat spleen at 3.2 to 18.6 MBq, iv after 90 mins by micro PET analysis; type: ADME, organism-based; conditions: in vivo, 1.5 h; in short: as §2
Kidney [27] = test: Biodistribution in Sprague-Dawley rat kidney at 3.2 to 18.6 MBq, iv after 90 mins by micro PET analysis; type: ADME, organism-based; conditions: in vivo, 1.5 h; in short: as §2
[28] = Biodistribution in Sprague-Dawley rat urine at 3.2 to 18.6 MBq, iv after 90 mins by micro PET analysis; type: ADME, organism-based; conditions: in vivo, 1.5 h; in short: as §2
Rattus norvegicus [29] = test: Biodistribution in Sprague-Dawley rat bladder at 3.2 to 18.6 MBq, iv after 90 mins by micro PET analysis; type: ADME, organism-based, Urinary bladder; conditions: in vivo, 1.5 h; in short: as §2
Intestine [30] = test: Biodistribution in Sprague-Dawley rat intestine at 3.2 to 18.6 MBq, iv after 90 mins by micro PET analysis; type: ADME, organism-based; conditions: in vivo, 1.5 h; in short: as §2
Muscle tissue [31] = test: Biodistribution in Sprague-Dawley rat muscle at 3.2 to 18.6 MBq, iv after 90 mins by micro PET analysis; type: ADME, organism-based; conditions: in vivo, 1.5 h; in short: as §2
[32] = Biodistribution in Sprague-Dawley rat fat at 3.2 to 18.6 MBq, iv after 90 mins by micro PET analysis; type: ADME, organism-based, Adipose tissue; conditions: in vivo, 1.5 h; in short: as §2
Brain [33] = test: Biodistribution in Sprague-Dawley rat brain at 3.2 to 18.6 MBq, iv after 90 mins by micro PET analysis; type: ADME, organism-based; conditions: in vivo, 1.5 h; in short: as §2
Bone [34] = test: Biodistribution in Sprague-Dawley rat bone at 3.2 to 18.6 MBq, iv after 90 mins by micro PET analysis; type: ADME, organism-based, Bone element; conditions: in vivo, 1.5 h; in short: as §2
Rattus norvegicus [35] = test: Biodistribution in Sprague-Dawley rat cartilage at 3.2 to 18.6 MBq, iv after 90 mins by micro PET analysis; type: ADME, organism-based, Cartilage tissue; conditions: in vivo, 1.5 h; in short: as §2

Drug uptake (Muscle tissue [1]): 0.069 % ID/g
Drug uptake [2]: 0.056 % ID/g
Drug uptake (Brain [3]): 0.054 % ID/g
Drug uptake (Bone [4]): 0.397 % ID/g
Drug uptake (Rattus norvegicus [5]): 0.776 % ID/g
Drug uptake (Thymus [6]): 0.057 % ID/g
half-life [7]: 50 min
Drug uptake (Lung [8]): 0.132 % ID/g
Drug uptake (Heart [9]): 0.076 % ID/g
Drug uptake (Pancreas [10]): 0.08 % ID/g
Drug uptake (Liver [11]): 1.365 % ID/g
Drug uptake (Spleen [12]): 0.169 % ID/g
Drug uptake (Kidney [13]): 0.377 % ID/g
Drug uptake [14]: 3.237 % ID/g
Drug uptake (Rattus norvegicus [15]): 0.175 % ID/g
Drug uptake (Intestine [16]): 0.107 % ID/g
Drug uptake (Hippocampus): 0.064 % ID/g
Drug uptake (Cerebellum): 0.046 % ID/g
SMILES: O=C(Nc1ccc2[nH]c(=O)oc2c1)C(=O)N1CCC(Cc2ccc([18F])cc2)CC1

inhibition [17]: 10.1%
SMILES: O=C(Nc1ccc2nc(O)oc2c1)C(=O)N1CCC(Cc2ccc(F)cc2)CC1 [RADIPRODIL]
ED50 (Mus musculus): 7.7 mg/kg

half-life [19]: > 480 min
IC50 [20]: 209 nM
SMILES: Oc1ccc2nc(CN3CCC(Cc4ccccc4)CC3)[nH]c2c1
ED50 (Rattus norvegicus [18]): 3.3 mg/kg

Drug uptake (Thymus [21]): 0.187 % ID/g
Drug uptake (Lung [22]): 0.507 % ID/g
Drug uptake (Heart [23]): 0.135 % ID/g
Drug uptake (Pancreas [24]): 0.285 % ID/g
Drug uptake (Liver [25]): 2.307 % ID/g
Drug uptake (Spleen [26]): 0.322 % ID/g
Drug uptake (Kidney [27]): 1.206 % ID/g
Drug uptake [28]: 10.125 % ID/g
Drug uptake (Rattus norvegicus [29]): 0.542 % ID/g
Drug uptake (Intestine [30]): 0.902 % ID/g
Drug uptake (Muscle tissue [31]): 0.145 % ID/g
Drug uptake [32]: 0.052 % ID/g
Drug uptake (Brain [33]): 0.395 % ID/g
Drug uptake (Bone [34]): 0.75 % ID/g
Drug uptake (Rattus norvegicus [35]): 2.312 % ID/g
half-life [7]: 10 min
SMILES: [18F]c1ccc(CC2CCNCC2)cc1
